This is an account of results in ChEMBL document CHEMBL1121681, “Synthesis and antiviral activity of certain 9-beta-D-ribofuranosylpurine-6-carboxamides” (1981).

Molecules are shown by their SMILES.

The subject of experiment [1] is Laryngeal epithelioma cell line. The experiment is described as follows: In vitro antiviral activity against COXB1 virus in human laryngeal epithelioma cell line / 1000 toxic level. The format is functional.
Experiment [2] shares this test system. The experiment is described as follows: In vitro antiviral activity against HSV-1 virus in human laryngeal epithelioma cell line / 1000 toxic level. It counts as functional.
The test system is the same in experiment [3]. The experiment can be described thus: In vitro antiviral activity against Para 3 virus in human laryngeal epithelioma cell line / 1000 toxic level. It counts as functional.
Experiment [4] has the same test system. The experiment can be described thus: In vitro antiviral activity against V V virus human laryngeal epithelioma cell line / 1000 toxic level. It counts as functional.
Experiment [5] shares this test system. The experiment is described as follows: In vitro antiviral activity against VSV virus in human laryngeal epithelioma cell line / 1000 toxic level. It counts as functional.
Experiment [6] relates to Vero. The experiment can be described thus: In vitro antiviral activity against COXB1 virus in (vero) V cells of african green monkey kidney. The format is functional, Chlorocebus sabaeus.
Experiment [7] deals with Vero. The experiment can be described thus: In vitro antiviral activity against HSV-1 virus in (vero) V cells of african green monkey kidney. It counts as functional, Chlorocebus sabaeus.
Experiment [8] concerns Vero. The experiment can be described thus: In vitro antiviral activity against V V virus in (vero) V cells of african green monkey kidney. It counts as functional, Chlorocebus sabaeus.
Experiment [9] concerns Vero. The experiment can be described thus: In vitro antiviral activity against VSV virus in (vero) V cells of african green monkey kidney. It counts as functional, Chlorocebus sabaeus.
For experiment [10], the system named is Laryngeal epithelioma cell line. The experiment is described as follows: In vitro antiviral activity against vaccinia virus human laryngeal epithelioma cell line / 320 toxic level. The format is functional.
The test system is the same in experiment [11]. The experiment is described as follows: In vitro antiviral activity against HSV-1 virus in human laryngeal epithelioma cell line / 320 toxic level. It counts as functional.
Experiment [12] shares this test system. The experiment can be described thus: In vitro antiviral activity against Para 3 virus in human laryngeal epithelioma cell line / 320 toxic level. It counts as functional.
The test system is the same in experiment [13]. The experiment can be described thus: In vitro antiviral activity against VSV virus in human laryngeal epithelioma cell line / 320 toxic level. The format is functional.
Experiment [14] shares this test system. The experiment can be described thus: In vitro antiviral activity against Cox B1 virus in human laryngeal epithelioma cell line / 320 toxic level. It counts as functional.
Experiment [15] concerns Vero. The experiment can be described thus: In vitro antiviral activity against Cox B1 virus in (vero) V cells of african green monkey kidney / 320 toxic level. It counts as functional, Chlorocebus sabaeus.
Experiment [16] has as its system Vero. The experiment is described as follows: In vitro antiviral activity against vaccinia virus in (vero) V cells of african green monkey kidney / 320 toxic level. It counts as functional, Chlorocebus sabaeus.
In experiment [17] the test system is Vero. The experiment is described as follows: In vitro antiviral activity against HSV-1 virus in (vero) V cells of african green monkey kidney / 320 toxic level. The format is functional, Chlorocebus sabaeus.
Experiment [18] has as its system Vero. The experiment can be described thus: In vitro antiviral activity against Para 3 virus in (vero) V cells of african green monkey kidney / 320 toxic level. The format is functional, Chlorocebus sabaeus.
Experiment [19] relates to Vero. The experiment can be described thus: In vitro antiviral activity against VSV virus in (vero) V cells of african green monkey kidney / 320 toxic level. It counts as functional, Chlorocebus sabaeus.
Experiment [20] concerns Laryngeal epithelioma cell line. The experiment can be described thus: In vitro antiviral activity against COXB1 virus in human laryngeal epithelioma cell line. It counts as functional.
The test system is the same in experiment [21]. The experiment can be described thus: In vitro antiviral activity against Para 3 virus in human laryngeal epithelioma cell line. It counts as functional.
Experiment [22] shares this test system. The experiment can be described thus: In vitro antiviral activity against V V virus in human laryngeal epithelioma cell line. It counts as functional.
The test system is the same in experiment [23]. The experiment is described as follows: In vitro antiviral activity against VSV virus in human laryngeal epithelioma cell line. It counts as functional.
Experiment [24] has the same test system. The experiment can be described thus: In vitro antiviral activity against HSV-1 virus in human laryngeal epithelioma cell line. It counts as functional.
The subject of experiment [25] is Rift Valley fever virus. The experiment is described as follows: Percent increase in survival rate of Rift Valley fever virus infected mice on day 21, by administering 100 (mg/kg)/day of compound. It counts as functional.
Experiment [26] has as its system Vero. The experiment is described as follows: In vitro antiviral activity against COXB1 virus in (vero) V cells. The format is functional, Chlorocebus sabaeus.
In experiment [27] the test system is Vero. The experiment can be described thus: In vitro antiviral activity against Para 3 virus in (vero) V cells of african green monkey kidney. The format is functional, Chlorocebus sabaeus.
Experiment [28] has as its system Vero. The experiment can be described thus: In vitro antiviral activity against VSV virus in (vero) V cells. The format is functional, Chlorocebus sabaeus.
The test system of experiment [29] is Laryngeal epithelioma cell line. The experiment is described as follows: In vitro antiviral activity against V V virus human laryngeal epithelioma cell line / 320 toxic level. The format is functional.
The test system is the same in experiment [30]. The experiment is described as follows: In vitro antiviral activity against COXB1 virus in human laryngeal epithelioma cell line / 320 toxic level. It counts as functional.
Experiment [31] has as its system Vero. The experiment is described as follows: In vitro antiviral activity against COXB1 virus in (vero) V cells of african green monkey kidney / 1000 toxic level. The format is functional, Chlorocebus sabaeus.
Experiment [32] has as its system Vero. The experiment is described as follows: In vitro antiviral activity against HSV-1 virus in (vero) V cells of african green monkey kidney / 1000 toxic level. It counts as functional, Chlorocebus sabaeus.
Experiment [33] concerns Vero. The experiment can be described thus: In vitro antiviral activity against Para 3 virus in (vero) V cells of african green monkey kidney / 1000 toxic level. It counts as functional, Chlorocebus sabaeus.
For experiment [34], the system named is Vero. The experiment can be described thus: In vitro antiviral activity against V V virus in (vero) V cells of african green monkey kidney / 1000 toxic level. It counts as functional, Chlorocebus sabaeus.
The subject of experiment [35] is Vero. The experiment can be described thus: In vitro antiviral activity against VSV virus in (vero) V cells of african green monkey kidney / 1000 toxic level. The format is functional, Chlorocebus sabaeus.
In experiment [36] the test system is Rift Valley fever virus. The experiment can be described thus: Inhibition of growth of Rift Valley fever virus in vero cells by administering 250 ug/mL of compound. The format is functional, Chlorocebus sabaeus.
In experiment [37] the test system is Rift Valley fever virus. The experiment can be described thus: Percent increase in survival rate of Rift Valley fever virus infected mice on day 21, by administering 50 (mg/kg)/day of compound. The format is functional.
Experiment [38] concerns Vero. The experiment can be described thus: Inhibition of growth of Pichinde virus in vero cells by administering 250 ug/mL of compound. It counts as functional, Chlorocebus sabaeus. In short, it runs like this: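 Pichinde virus was adsorbed to Vero monolayers in 24-well cultures for 1 h at 37 °C. Cells were overlaid with agar containing compound dilutions and incubated at 37 °C with CO2. Plaques were counted after crystal violet staining to give inhibition of viral growth.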

The test system of experiment [39] is Vero. The experiment is described as follows: Inhibition of growth of Rift Valley fever virus in vero cells by administering 500 ug/mL of compound. It counts as functional, Chlorocebus sabaeus.
For experiment [40], the system named is Laryngeal epithelioma cell line. The experiment is described as follows: In vitro antiviral activity against Para 3 virus in human laryngeal epithelioma cell line / 100 toxic level. It counts as functional.
For experiment [41] the test system is unchanged. The experiment can be described thus: In vitro antiviral activity against VSV virus in human laryngeal epithelioma cell line / 100 toxic level. The format is functional.
Experiment [42] shares this test system. The experiment is described as follows: In vitro antiviral activity against Vaccinia virus human laryngeal epithelioma cell line / 100 toxic level. The format is functional.
The test system is the same in experiment [43]. The experiment is described as follows: In vitro antiviral activity against Cox B1 virus in human laryngeal epithelioma cell line / 100 toxic level. The format is functional.
For experiment [44] the test system is unchanged. The experiment is described as follows: In vitro antiviral activity against HSV-1 virus in human laryngeal epithelioma cell line / 100 toxic level. It counts as functional.
Experiment [45] relates to Vero. The experiment can be described thus: In vitro antiviral activity against Vaccinia virus in (vero) V cells of african green monkey kidney / 320 toxic level. It counts as functional, Chlorocebus sabaeus.

For orientation: ILS means the gain in survival time of treated over control animals, in per cent. The term Inhibition denotes the relative decrease from the control value, in per cent.

As for `OC[C@H]1O[C@@H](n2cnc3c(Cl)ncnc32)[C@H](O)[C@@H]1O`, the Virus rating came to 1 in [1]; 0.6 in experiment [2]; 1.3 in experiment [3]; 0.8 in experiment [4]; 0.3 in [5]; 0.4 in the experiment with Vero [6]. Besides, the figures for the Virus rating in the experiment on Vero [7], with Vero [8] and in the experiment with Vero [9] were 0.9, 1.5 and 0.5, respectively.

For the molecule `Nc1ncnc2c(N[C@@H]3O[C@H](CO)[C@@H](O)[C@@H]3O)ncnc12`, the Virus rating in experiment [10] amounted to 1.3; in experiment [11], 1.6; in experiment [12], 1.5; in experiment [13], 1.5; in [14], 1; in the experiment on Vero [15], 0.6. For the same molecule, the Virus rating with Vero [16] was 1.4; in the experiment on Vero [17] it was 0.8; with Vero [18], 0.7; in the experiment on Vero [19], 0.6.

With `NC(=O)c1ncn([C@@H]2O[C@H](CO)[C@@H](O)[C@H]2O)n1` [RIBAVIRIN], the Virus rating in experiment [20] came to 1.1; in experiment [21] it was 1.4; in experiment [22], 1.2; in [23], 1.6; in experiment [24] it was 1.2; with Vero [26], 0.6. Further, the Virus rating in the experiment with Vero [7] is reported as 0.6; in the experiment with Vero [27], 1.3; in the experiment on Vero [8], 1.2; in the experiment on Vero [28], 0.8. The ILS in the experiment on Rift Valley fever virus [25] was determined as 70%.

With `N#Cc1ncnc2c1ncn2C1O[C@H](CO)[C@@H](O)[C@H]1O` (stereo partly drawn), the Virus rating in experiment [11] came to 0.8; in [12], 1.2; in [29], 1; in [13], 0.8; in [30], 1; with Vero [31] it was 0. The Virus rating came out at 0.4 in the experiment with Vero [32], 0 in the experiment with Vero [33], 1 in the experiment with Vero [34] and 0 with Vero [35].

As for `OC[C@H]1OC(n2cnc3c(I)ncnc32)[C@H](O)[C@@H]1O` (stereo partly drawn), the Virus rating in [11] was 1.6; in [12], 0.6; in experiment [29], 0.8; in experiment [13], 0.9; in experiment [30], 1; in the experiment with Vero [31] it was 0.1. The Virus rating is on record as 1 with Vero [32], 0.7 in the experiment with Vero [33], 1.2 in the experiment on Vero [34] and 0 with Vero [35].

For the molecule `NC(=O)c1ncnc2c1ncn2C1O[C@H](CO)[C@@H](O)[C@H]1O` (stereo partly drawn), the Virus rating in experiment [11] is recorded as 0.6; in experiment [12], 1.4; in [29] it was 1.1; in experiment [13] it was 1.2; in experiment [30] it was 0.9; in the experiment with Vero [6], 0.4. The Virus rating with Vero [7] is 0.6; with Vero [27] it was 0; with Vero [8], 1.5; with Vero [9], 0. Also, the figures for the Inhibition in the experiment with Rift Valley fever virus [36], with Vero [38] and in the experiment on Vero [39] were 90%, 90% and 99%, respectively. The ILS in the experiment with Rift Valley fever virus [37] is on record as 55%.

As for `NC(=S)c1ncnc2c1ncn2C1O[C@H](CO)[C@@H](O)[C@H]1O` (stereo partly drawn), the Virus rating in experiment [40] turned out to be 1.3; in [41], 0.7; in experiment [42] it was 1.2; in [43] it was 1.1; in experiment [44] it was 0.4; in the experiment with Vero [15], 1. In addition, the Virus rating with Vero [45] is given as 0.8; with Vero [17] it was 1.1; in the experiment on Vero [19], 0.5.
